Experiments:
Pyricularia grisea [1] = test: microbe, parasite or virus in culture; type: functional; conditions: ATCC 64413, 120 h, read-out: GI
Pyricularia grisea [2] = test: microbe, parasite or virus in culture; type: functional; conditions: ATCC 64413, 120 h, read-out: GI; remark: listed apart in the source
Pyricularia grisea [3] = test: microbe, parasite or virus in culture; type: functional, organism-based; conditions: ATCC 64413, 120 h
Pyricularia grisea [4] = test: microbe, parasite or virus in culture; type: functional; conditions: ATCC 64413, 120 h, read-out: GI; remark: listed apart in the source
Globisporangium ultimum [5] = test: Antifungal activity against logarithmic phase of Pythium ultimum ATCC 58812 assessed as growth inhibition at 100 ug/ml measured at 5 days post-drug treatment; type: functional; conditions: ATCC 58812, 120 h, read-out: GI
Method in brief: (§1)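 Log-phase mycelium (from 10 mm stationary-phase disks grown on cellophane over PDA, pH 5.6, 26 ± 1 °C) moved to PDA with compound added from DMSO stock at 45 °C. Final concentrations were 10, 50 or 100 µg mL^-1, with 0.1% DMSO in test and control media. Colony diameter was read daily for 5 days, in triplicate, as % of untreated control.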

Globisporangium ultimum [6] = test: Antifungal activity against logarithmic phase of Pythium ultimum ATCC 58812 assessed as growth inhibition at 50 ug/ml measured at 5 days post-drug treatment; type: functional; conditions: ATCC 58812, 120 h, read-out: GI
Method in brief: as §1

Globisporangium ultimum [7] = test: Antifungal activity against logarithmic phase of Pythium ultimum ATCC 58812 assessed as growth inhibition at 10 ug/ml measured at 5 days post-drug treatment; type: functional; conditions: ATCC 58812, 120 h, read-out: GI
Method in brief: as §1

Botrytis cinerea [8] = test: Antifungal activity against logarithmic phase of Botryotinia fuckeliana ATCC 48339 assessed as growth inhibition at 10 ug/ml measured at 5 days post-drug treatment; type: functional; conditions: ATCC 48339, 120 h, read-out: GI
Method in brief: as §1

Botrytis cinerea [9] = test: Antifungal activity against logarithmic phase of Botryotinia fuckeliana ATCC 48339 assessed as growth inhibition at 50 ug/ml measured at 5 days post-drug treatment; type: functional; conditions: ATCC 48339, 120 h, read-out: GI
Method in brief: as §1

Botrytis cinerea [10] = test: Antifungal activity against logarithmic phase of Botryotinia fuckeliana ATCC 48339 assessed as growth inhibition at 100 ug/ml measured at 5 days post-drug treatment; type: functional; conditions: ATCC 48339, 120 h, read-out: GI
Method in brief: as §1

[11] = Ratio of IC50 for photosynthetic electron transport in active intact chloroplast thylakoid membrane of Spinacea oleracea L. leaves to IC50 for Pythium ultimum ATCC 58812
Globisporangium ultimum [12] = test: Antifungal activity against logarithmic phase of Pythium ultimum Trow ATCC 58812 assessed as growth inhibition measured at 5 days post-drug treatment; type: functional, organism-based; conditions: ATCC 58812, 120 h
Method in brief: (§2)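 Log-phase mycelium grown on cellophane over PDA (pH 5.6, 26 ± 1 °C) moved to PDA containing compound at 10, 50 and 100 µg mL^-1 final, with 0.1% DMSO in test and control media. Colony diameter was measured daily for 5 days, in triplicate, relative to untreated controls. IC50 came from curves of activity (%) versus log inhibitor concentration.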

[13] = In vitro inhibition of basal rate of photosynthetic electron transport (Hill reaction) in active intact chloroplast thylakoid membrane of Spinacia oleracea (spinach) leaves assessed as inhibition of light-driven ferricyanide reduction at 5 uM measured at 24 degC at 30 s intervals for 10 min (reference value: 100 +/-3.1%)
Botrytis cinerea [14] = test: Antifungal activity against logarithmic phase of Botryotinia fuckeliana ATCC 48339 assessed as growth inhibition measured at 5 days post-drug treatment; type: functional, organism-based; conditions: ATCC 48339, 120 h
Method in brief: as §2

**Q.** Which inhibition of growth at 50 µg/mL (Pyricularia grisea [1]) does the source give for `CCOC(=O)c1cn[nH]c1NC(=S)Nc1ccccc1Cl` here?
**A.** 60.9%

**Q.** And the inhibition of growth at 10 µg/mL (Pyricularia grisea [2])?
**A.** 48.7%

**Q.** And the IC50 (Pyricularia grisea [3])?
**A.** 48 µM

**Q.** What about the inhibition of growth at 100 µg/mL (Pyricularia grisea [4]) of the same compound?
**A.** 67%

**Q.** What about the inhibition of growth at 100 µg/mL (Globisporangium ultimum [5]) of the same compound?
**A.** 70%

**Q.** And the inhibition of growth at 50 µg/mL (Globisporangium ultimum [6])?
**A.** 68.7%

**Q.** And the inhibition of growth at 10 µg/mL (Globisporangium ultimum [7])?
**A.** 66.5%

**Q.** What about the inhibition of growth at 10 µg/mL (Botrytis cinerea [8]) of the same compound?
**A.** 4.3%

**Q.** What about the inhibition of growth at 50 µg/mL (Botrytis cinerea [9]) of the same compound?
**A.** 30.9%

**Q.** What about the inhibition of growth at 100 µg/mL (Botrytis cinerea [10]) of the same compound?
**A.** 36%

**Q.** For `Cc1c(C(=O)O)c(C(=O)NC(C)(C)C)nn1-c1ccc(Cl)cc1`, which inhibition of growth at 50 µg/mL (Pyricularia grisea [1]) is on record?
**A.** 31.5%

**Q.** And the inhibition of growth at 10 µg/mL (Pyricularia grisea [2])?
**A.** 20.9%

**Q.** What about the inhibition of growth at 100 µg/mL (Pyricularia grisea [4]) of the same compound?
**A.** 33.2%

**Q.** And the Ratio IC50 [11]?
**A.** 25

**Q.** And the inhibition of growth at 100 µg/mL (Globisporangium ultimum [5])?
**A.** 69.3%

**Q.** What about the IC50 (Globisporangium ultimum [12]) of the same compound?
**A.** 38 µM

**Q.** What about the inhibition of growth at 50 µg/mL (Globisporangium ultimum [6]) of the same compound?
**A.** 69.3%

**Q.** And the inhibition of growth at 10 µg/mL (Globisporangium ultimum [7])?
**A.** 47.2%

**Q.** What about the inhibition of growth at 10 µg/mL (Botrytis cinerea [8]) of the same compound?
**A.** 45.6%

**Q.** What about the inhibition of growth at 50 µg/mL (Botrytis cinerea [9]) of the same compound?
**A.** 49.3%

**Q.** And the IC50 [13]?
**A.** 950 µM

**Q.** And the inhibition of growth at 100 µg/mL (Botrytis cinerea [10])?
**A.** 49.9%

**Q.** For `O=c1c2cn[nH]c2[nH]c(=S)n1-c1ccccc1Cl`, which IC50 (Botrytis cinerea [14]) is on record?
**A.** 83 µM

**Q.** And the inhibition of growth at 10 µg/mL (Botrytis cinerea [8])?
**A.** 40%

**Q.** What about the inhibition of growth at 50 µg/mL (Botrytis cinerea [9]) of the same compound?
**A.** 63.8%

**Q.** What about the inhibition of growth at 100 µg/mL (Botrytis cinerea [10]) of the same compound?
**A.** 66.2%

**Q.** Which inhibition of growth at 50 µg/mL (Pyricularia grisea [1]) does the source give for `CCOC(=O)c1cn[nH]c1NC(=S)Nc1cccc(Cl)c1` here?
**A.** 18%

**Q.** What about the inhibition of growth at 10 µg/mL (Pyricularia grisea [2]) of the same compound?
**A.** 16.6%

**Q.** What about the inhibition of growth at 100 µg/mL (Pyricularia grisea [4]) of the same compound?
**A.** 26%

**Q.** What about the inhibition of growth at 100 µg/mL (Globisporangium ultimum [5]) of the same compound?
**A.** 60.8%

**Q.** And the IC50 (Botrytis cinerea [14])?
**A.** 31 µM

**Q.** And the inhibition of growth at 50 µg/mL (Globisporangium ultimum [6])?
**A.** 38.1%

**Q.** And the inhibition of growth at 10 µg/mL (Globisporangium ultimum [7])?
**A.** 32.9%

**Q.** And the inhibition of growth at 10 µg/mL (Botrytis cinerea [8])?
**A.** 56%

**Q.** And the inhibition of growth at 50 µg/mL (Botrytis cinerea [9])?
**A.** 56.8%

**Q.** What about the inhibition of growth at 100 µg/mL (Botrytis cinerea [10]) of the same compound?
**A.** 76.2%

**Q.** Which results are given for `O=C(Nc1ccccc1)c1ccccc1I` [BENODANIL]?
**A.** IC50 (Botrytis cinerea [14]): 66 µM; inhibition of growth at 10 µg/mL (Botrytis cinerea [8]): 6.3%; inhibition of growth at 50 µg/mL (Botrytis cinerea [9]): 91.2%; inhibition of growth at 100 µg/mL (Botrytis cinerea [10]): 97.6%

Reference: ChEMBL document CHEMBL3045616, “Synthetic pyrazole derivatives as growth inhibitors of some phytopathogenic fungi” (J Agric Food Chem, 2007)
